Measured values reported in ChEMBL document CHEMBL1671716, “Antimicrobial susceptibility patterns for recent clinical isolates of anaerobic bacteria in South Korea” (2010).

Key:
[1] = test system: Bifidobacterium sp.; experiment: Antimicrobial activity against Bifidobacterium sp. assessed as percent resistant isolates after 48 hrs by agar dilution method; format: functional
Summary of the method: (§1)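 CLSI agar dilution on recent Korean clinical anaerobe isolates. Inoculum 10^5 CFU per spot by replicator. Plates incubated in an anaerobic chamber at 37°C for 48 h. For piperacillin plus tazobactam, tazobactam was held constant at 4 μg/ml. Resistance and susceptibility rates derived from MICs.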

[2] = test system: Peptoniphilus asaccharolyticus; experiment: Antimicrobial activity against Peptoniphilus asaccharolyticus assessed as percent resistant isolates after 48 hrs by agar dilution method; format: functional; summary of the method: as §1
[3] = test system: Parvimonas micra; experiment: Antimicrobial activity against Peptostreptococcus micros assessed as percent susceptible isolates after 48 hrs by agar dilution method; format: functional; summary of the method: as §1
[4] = test system: Eggerthella lenta; experiment: Antimicrobial activity against Eubacterium lentum assessed as percent susceptible isolates after 48 hrs by agar dilution method; format: functional
Summary of the method: (§2)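 CLSI agar dilution (M11-A7); inoculum 10^5 CFU applied by replicator; plates incubated anaerobically 48 h at 37°C. For piperacillin-tazobactam, tazobactam held constant at 4 μg/ml.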

[5] = test system: Anaerococcus prevotii; experiment: Antimicrobial activity against Anaerococcus prevotii assessed as percent resistant isolates after 48 hrs by agar dilution method; format: functional; summary of the method: as §1
[6] = test system: Prevotella buccae; experiment: Antimicrobial activity against Prevotella buccae assessed as percent susceptible isolates after 48 hrs by agar dilution method; format: functional, Segatella buccae; summary of the method: as §2
[7] = test system: Actinomyces naeslundii; experiment: Antimicrobial activity against Actinomyces naeslundii after 48 hrs by agar dilution method; format: functional
Summary of the method: (§3)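 MICs on clinical anaerobe isolates by the CLSI agar dilution method. Inoculum of 10^5 CFU applied with a Steers replicator. Plates incubated 48 h at 37°C in an anaerobic chamber.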

[8] = test system: Parabacteroides distasonis; experiment: Antimicrobial activity against Bacteroides distasonis after 48 hrs by agar dilution method; format: functional; summary of the method: as §3
[9] = test system: Clostridioides difficile; experiment: Antimicrobial activity against Clostridium difficile after 48 hrs by agar dilution method; format: functional
[10] = test system: Peptoniphilus asaccharolyticus; experiment: Antimicrobial activity against Peptoniphilus asaccharolyticus assessed as percent susceptible isolates after 48 hrs by agar dilution method; format: functional; summary of the method: as §2
[11] = test system: Actinomyces israelii; experiment: Antimicrobial activity against Actinomyces israelii after 48 hrs by agar dilution method; format: functional; summary of the method: as §3
[12] = test system: Clostridioides difficile; experiment: Antimicrobial activity against Clostridium difficile assessed as percent resistant isolates after 48 hrs by agar dilution method; format: functional
[13] = test system: Peptostreptococcus anaerobius; experiment: Antimicrobial activity against Peptostreptococcus anaerobius after 48 hrs by agar dilution method; format: functional; summary of the method: as §2
[14] = test system: Schaalia odontolytica; experiment: Antimicrobial activity against Actinomyces odontolyticus assessed as percent susceptible isolates after 48 hrs by agar dilution method; format: functional
[15] = test system: Eubacterium sp.; experiment: Antimicrobial activity against Eubacterium sp. after 48 hrs by agar dilution method; format: functional; summary of the method: as §2
[16] = test system: Bacteroides fragilis; experiment: Antimicrobial activity against Bacteroides fragilis assessed as percent resistant isolates after 48 hrs by agar dilution method; format: functional; summary of the method: as §1
[17] = test system: Finegoldia magna; experiment: Antimicrobial activity against Finegoldia magna after 48 hrs by agar dilution method; format: functional; summary of the method: as §2
[18] = test system: Eggerthella lenta; experiment: Antimicrobial activity against Eubacterium lentum assessed as percent resistant isolates after 48 hrs by agar dilution method; format: functional; summary of the method: as §1
[19] = test system: Actinomyces israelii; experiment: Antimicrobial activity against Actinomyces israelii assessed as percent susceptible isolates after 48 hrs by agar dilution method; format: functional
[20] = test system: Fusobacterium nucleatum; experiment: Antimicrobial activity against Fusobacterium nucleatum after 48 hrs by agar dilution method; format: functional; summary of the method: as §2
[21] = test system: Bifidobacterium adolescentis; experiment: Antimicrobial activity against Bifidobacterium adolescentis assessed as percent resistant isolates after 48 hrs by agar dilution method; format: functional; summary of the method: as §1
[22] = test system: Prevotella bivia; experiment: Antimicrobial activity against Prevotella bivia assessed as percent resistant isolates after 48 hrs by agar dilution method; format: functional; summary of the method: as §1
[23] = test system: Bacteroides fragilis; experiment: Antimicrobial activity against Bacteroides fragilis after 48 hrs by agar dilution method; format: functional; summary of the method: as §3
[24] = test system: Schaalia meyeri; experiment: Antimicrobial activity against Actinomyces meyeri after 48 hrs by agar dilution method; format: functional; summary of the method: as §3
[25] = test system: Anaerococcus prevotii; experiment: Antimicrobial activity against Anaerococcus prevotii assessed as percent susceptible isolates after 48 hrs by agar dilution method; format: functional
[26] = test system: Porphyromonas asaccharolytica; experiment: Antimicrobial activity against Porphyromonas asaccharolytica after 48 hrs by agar dilution method; format: functional; summary of the method: as §2
[27] = test system: Prevotella intermedia; experiment: Antimicrobial activity against Prevotella intermedia after 48 hrs by agar dilution method; format: functional; summary of the method: as §2
[28] = test system: Finegoldia magna; experiment: Antimicrobial activity against Finegoldia magna assessed as percent resistant isolates after 48 hrs by agar dilution method; format: functional; summary of the method: as §1
[29] = test system: Bacteroides caccae; experiment: Antimicrobial activity against Bacteroides caccae assessed as percent resistant isolates after 48 hrs by agar dilution method; format: functional; summary of the method: as §1
[30] = test system: Bacteroides caccae; experiment: Antimicrobial activity against Bacteroides caccae assessed as percent susceptible isolates after 48 hrs by agar dilution method; format: functional
[31] = test system: Eubacterium sp.; experiment: Antimicrobial activity against Eubacterium sp. assessed as percent susceptible isolates after 48 hrs by agar dilution method; format: functional; summary of the method: as §2
[32] = test system: Anaerococcus prevotii; experiment: Antimicrobial activity against Anaerococcus prevotii after 48 hrs by agar dilution method; format: functional; summary of the method: as §3
[33] = test system: Clostridioides difficile; experiment: Antimicrobial activity against Clostridium difficile assessed as percent susceptible isolates after 48 hrs by agar dilution method; format: functional
[34] = test system: Eubacterium sp.; experiment: Antimicrobial activity against Eubacterium sp. assessed as percent resistant isolates after 48 hrs by agar dilution method; format: functional; summary of the method: as §1
[35] = test system: Bacteroides fragilis; experiment: Antimicrobial activity against Bacteroides fragilis assessed as percent susceptible isolates after 48 hrs by agar dilution method; format: functional
[36] = test system: Bifidobacterium sp.; experiment: Antimicrobial activity against Bifidobacterium sp. after 48 hrs by agar dilution method; format: functional; summary of the method: as §3
[37] = test system: Schaalia odontolytica; experiment: Antimicrobial activity against Actinomyces odontolyticus assessed as percent resistant isolates after 48 hrs by agar dilution method; format: functional; summary of the method: as §1
[38] = test system: Fusobacterium necrogenes; experiment: Antimicrobial activity against Fusobacterium necrogenes after 48 hrs by agar dilution method; format: functional; summary of the method: as §2
[39] = test system: Hoylesella oralis; experiment: Antimicrobial activity against Prevotella oralis assessed as percent susceptible isolates after 48 hrs by agar dilution method; format: functional
Summary of the method: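 CLSI agar dilution MIC testing of clinical isolates. 10^5 CFU spotted by replicator, plates incubated 48 h at 37°C in an anaerobic chamber. Susceptibility rates derived from the MICs.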

[40] = test system: Peptostreptococcus anaerobius; experiment: Antimicrobial activity against Peptostreptococcus anaerobius assessed as percent susceptible isolates after 48 hrs by agar dilution method; format: functional; summary of the method: as §1
[41] = test system: Fusobacterium mortiferum; experiment: Antimicrobial activity against Fusobacterium mortiferum after 48 hrs by agar dilution method; format: functional; summary of the method: as §2
[42] = test system: Bacteroides ovatus; experiment: Antimicrobial activity against Bacteroides ovatus assessed as percent susceptible isolates after 48 hrs by agar dilution method; format: functional
[43] = test system: Clostridium perfringens; experiment: Antimicrobial activity against Clostridium perfringens assessed as percent susceptible isolates after 48 hrs by agar dilution method; format: functional
[44] = test system: Bacteroides ovatus; experiment: Antimicrobial activity against Bacteroides ovatus after 48 hrs by agar dilution method; format: functional; summary of the method: as §3
[45] = test system: Phocaeicola vulgatus; experiment: Antimicrobial activity against Bacteroides vulgatus assessed as percent resistant isolates after 48 hrs by agar dilution method; format: functional; summary of the method: as §1
[46] = test system: Phocaeicola vulgatus; experiment: Antimicrobial activity against Bacteroides vulgatus assessed as percent susceptible isolates after 48 hrs by agar dilution method; format: functional
[47] = test system: Bacteroides ovatus; experiment: Antimicrobial activity against Bacteroides ovatus assessed as percent resistant isolates after 48 hrs by agar dilution method; format: functional; summary of the method: as §1
[48] = test system: Bifidobacterium adolescentis; experiment: Antimicrobial activity against Bifidobacterium adolescentis after 48 hrs by agar dilution method; format: functional; summary of the method: as §3

CCN1CCN(C(=O)N[C@@H](C(=O)N[C@@H]2C(=O)N3[C@@H]2SC(C)(C)[C@@H]3C(=O)O)c2ccccc2)C(=O)C1=O [PIPERACILLIN]
42%: Activity [30] | Activity [42] | Activity [46]
100%: Activity [10] | Activity [25] | Activity [33] | Activity [40] | Activity [43]
0.25 µg/mL: MIC50 [13] | MIC90 [32]
16 µg/mL: MIC90 [13] | MIC90 [27]
128 µg/mL: MIC50 [8] | MIC50 [44]
27%: Activity [16]
0.125 µg/mL: MIC90 [17] | MIC50 [32]
0.06 µg/mL: MIC [20] | MIC [26] | MIC [38] | MIC [41]
> 256 µg/mL: MIC90 [8] | MIC90 [23] | MIC90 [44]
1 µg/mL: MIC50 [7] | MIC50 [11] | MIC50 [15] | MIC50 [24] | MIC50 [36] | MIC50 [48]
92%: Activity [4] | Activity [14] | Activity [19] | Activity [31]
67%: Activity [35]
≤ 0.06 µg/mL: MIC50 [17]
8 µg/mL: MIC90 [7] | MIC90 [9] | MIC90 [11] | MIC90 [15] | MIC50 [23] | MIC90 [24] | MIC50 [27] | MIC90 [36] | MIC90 [48]
4 µg/mL: MIC50 [9]
78%: Activity [6] | Activity [39]
0%: Activity [1] | Activity [2] | Activity [3] | Activity [5] | Activity [12] | Activity [18] | Activity [21] | Activity [28] | Activity [34] | Activity [37]
11%: Activity [22]
51%: Activity [29] | Activity [45] | Activity [47]
